RAM inhibit: yeast RAM network inhibition | S. cerevisiae dse1pr::URA3 reporter, 5-FOA growth OD615, 2 d; analog-sensitive cbk1-as2 kinase mutant strain | inhibition, % at 50 µM | 190,000 tested, 1.8% active;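 active means inhibition above a set limit, 3 SD over mean compound inhibition, cut at about 8.4% in these data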;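 further: 0% = DMSO-only wells with no growth and 100% = 10 µM 1-NA-PP1 full growth; inhibition rescues growth on 5-FOA so higher OD means more RAM inhibition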
Arbovirus anti: antivirals against arbovirus infection | arbovirus infection cell-based antiviral screen | inhibition, % at 10 µM | 200,000 tested, 0.37% active | AID 1251; in the data active means inhibition above about 30%
ABCB1 inh: inhibitors of human ABCB1 transporter, ABCG2 counter-screen. 190,000 tested, 0.067% active. CCRF-Adr cells, JC-1 efflux, flow cytometry. P08183. inhibition, % at 6.6 µM. AID 1326; in the data active means inhibition above about 40%;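 further: 0% = vehicle and 100% = reference inhibitor; higher value means more JC-1 retained so stronger ABCB1 efflux block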
ABCG2 inh: blocks JC-1 efflux by human ABCG2 transporter; Q9UNQ0; IgMXP3 cells, flow cytometry; 190,000 tested, 0.1% active; inhibition, % at 6.6 µM;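 active means inhibition above 80%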;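 further: 0% = DMSO and 100% = nicardipine control wells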
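Assay system – ABCG2 IgMXP3 and barcoded ABCB1 CCRF-Adr cell mix · Input – 3 million cells/mL in well · Reagent – JC-1 fluorescent substrate · Compound – single test compound dose, 6.6 µM final · Timing – 10 min exposure at 25 °C with rotation, no wash · Detection – flow cytometry of retained JC-1 fluorescence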
Starred values were filed as active, the others as inactive; ! = not confirmed by another sample. Rows were chosen to be rich in hits. Some 2.3% of all compounds tested hit in one or more screens of this group.

SMILES	RAM inhibit	Arbovirus anti	ABCB1 inh	ABCG2 inh
CCOC(=O)C1(CCCc2ccccc2)CCN(C2CCSCC2)CC1	0	30*	-2	-5
CC1=NN(c2nc(-c3ccc(Cl)cc3)cs2)C(=O)C1	1	42*	-1	-16
Cc1cc(S(=O)(=O)N(Cc2ccc(C(C)(C)C)cc2)Cc2cccs2)ccc1-n1cnnn1	9.3*	-16	0	0
CCOCCCNC(=S)NCCNc1nc2c(C)cccc2cc1C#N	0	31*	1	5
CCOCCCN1C(=O)CN(C2CCCCCC2)C(=O)C1c1ccc(OC)cc1 (stereo not drawn)	1	6	4	2
CCOC(=O)c1c(CSC(=N)N)n(-c2ccc(C)cc2)c2cc(Br)c(OC(C)=O)cc12	11*	-43	6	37
CCN(CC)C(=O)c1sc(NC(=O)C(Sc2ccccc2)c2ccccc2)c(C(=O)OC(C)C)c1C (stereo not drawn)	9.6*	2	2	5
O=C(O/N=C\c1ccc(N2CCCCC2)c([N+](=O)[O-])c1)c1cccc(Cl)c1	11*	5	1	16
CCOC(=O)C1=C(O)/C(=C/c2cn(CC(=O)N3CCCC3)c3ccccc23)SC1=Nc1ccccc1	9.1*	-6	1	0
CCCCn1c(SCC(=O)N2CCN(c3ccccc3)CC2)nc2ccsc2c1=O	1	34*	4	11
CCOc1ccc(/C=N/NC(=O)c2nnn(-c3nonc3N)c2-c2ccc(OCC)cc2)cc1	9.4*	2	0	-2
Cc1[nH]c2ccccc2c1N=Nc1ccccc1C(=O)O	9.8*	-4	-2	-10
COc1ccccc1OCC(=O)NCCCn1ccnc1	2	6	0	1
COC(=O)c1ccc(CSc2cc(C)c3cccc(C)c3n2)o1	8.5*	11	0	-1
COC(=O)CSc1nc2ccc(NC(=O)c3ccccc3C(=O)N3CCOCC3)cc2s1	9.1*	-5	0	0
C=CCn1ncc(OC)c(Cl)c1=O	0	0	0	1
CC(/C=C1\SC(=S)N(NC(=O)c2ccc(C)cc2)C1=O)=C\c1ccccc1	6	-3	0	0
CCOC(=O)c1ccc(NC(=O)CSc2nnc(CNc3ccc(C)cc3)n2C)cc1	4	4	1	4
Cc1[nH]n(-c2ccccc2)c(=O)c1N=Nc1cccc(S(=O)(=O)N2CCOCC2)c1	4	-9	2	10
CCN(CC)S(=O)(=O)c1ccc(NS(=O)(=O)c2cccc(C)c2)cc1	3	-5	1	16
Cc1cc(C(C)(C)C)cc(C)c1CC1=NCCN1	0	13	0	0
Cn1nc(C(=O)OCc2ccc(F)cc2)c2ccccc2c1=O	10*	20	1	6
O=C(CCc1nnc(CCCCc2ccccc2)o1)NCc1cccc(F)c1	0	0	0	1
Cc1ccc(C(=O)N2CCN(c3ncccn3)CC2)o1	0	-2	1	2
C=CCN1C(=Nc2ccccc2)SC/C1=C\C(=O)OC	0	11	0	0
SMILES	RAM inhibit	Arbovirus anti	ABCB1 inh	ABCG2 inh
COc1ccc(-c2noc(-c3cccnc3)n2)cc1OC	3	6	1	21
COc1ccc2[nH]c(=O)c(CN(CCCN(C)C)C(=O)Nc3ccc(F)cc3)cc2c1	1	30*	-6	-5
Cc1cc(C(C)(C)C)oc1C(=O)N(CC(=O)NC1CCCC1)Cc1ccccc1	3	-3	0	-1
O=C(Cn1ncc2c1-c1ccccc1OC2)Nc1nc2ccccc2s1	3	-13	0	2
COc1cccc(C2CC(c3ccc(NS(C)(=O)=O)cc3)=NN2C(=O)c2ccccc2)c1OC (stereo not drawn)	2	-11	2	4
CCOc1nc(-c2ccccc2)ccc1-c1noc(-c2ccncc2)n1	0	-1	1	7
O=C(N/N=C1\CCCc2ccccc21)c1cccc(Br)c1	3	-4	-1	16
O=C(O)c1ccc(N2C(=O)/C(=C/c3ccc(-c4ccc([N+](=O)[O-])cc4)o3)C=C2c2ccccc2)cc1	4	106*	3	4
CC(C)(C)NC(=O)C(c1cccs1)N(C(=O)C(=O)NC1CCCC1)c1ccccc1F (stereo not drawn)	0	-9	1	1
CON/C=C(\C=Nc1ccc(F)cc1)c1ncc(C(F)(F)F)cc1Cl	8	1	1	2
CC(=O)c1cc2c(C)c(C(=O)c3ccccc3)oc2cc1O	6	6	1	13
COc1ccccc1NC(=O)Cn1nnc(-c2ccccc2NS(=O)(=O)c2ccccc2)n1	1	6	0	0
Cc1ccc2c(c1)C1C=CCC1C(C(=O)O)N2 (stereo not drawn)	8.7*	5	-2	-4
Cc1csc(NC(=O)c2ccc(C)c(S(=O)(=O)N3CCOCC3)c2)n1	0	7	0	0
NS(=O)(=O)c1ccc(Nc2nc3ccccc3nc2NS(=O)(=O)c2cccc([N+](=O)[O-])c2)cc1	8.6*	29	0	-1
COc1ccc(CCNC(=O)C(=O)Nc2nccs2)cc1OC	2	8	0	4
CC12C(=O)N(c3ccccc3C(=O)O)C(=O)C1C1C=CC2C1 (stereo not drawn)	1	1	0	15
CCC1=NN2C(=N)/C(=C\c3cccn3-c3ccc(C)cc3C)C(=O)N=C2S1	4	39*	0	1
CC(=O)c1oc2ccccc2c1NC(=O)CCCN1C(=O)c2ccccc2C1=O	3	-1	0	1
CCOc1cc(C#N)c(NC(=O)c2ccnn2C)cc1OCC	3	2	-3	-3
Cc1ccc(NC(=O)c2cc(NC(=O)CCC(=O)O)ccc2N2CCCCC2)cc1	9.0*	-2	0	0
Cc1ccccc1Cc1c(C)nc2c(C(=O)NCc3ccco3)cnn2c1C	10*	-8	1	1
COc1ccc(S(=O)(=O)N2CCN(c3cccc(C)c3C)CC2)cc1	8.4*	16	1	7
COc1ccc(-n2cccc2/C=C2/NC(=O)N(c3cccc(Cl)c3)C2=O)cc1	3	-4	0	0
N#Cc1ccc(C(=O)Nc2ccc(S(=O)(=O)NC3=NCCCCC3)cc2)cc1	0	2	1	48
SMILES	RAM inhibit	Arbovirus anti	ABCB1 inh	ABCG2 inh
CCNC(=S)N1CCc2cc(OC)c(OC)cc2C1COc1ccc(F)cc1 (stereo not drawn)	3	2	0	2
N[C@@H](Cc1cc(I)c(Oc2ccc(O)c(I)c2)c(I)c1)C(=O)O	2	47*!	-1	-5
Cc1c(NC(=O)Cc2cccs2)cccc1[N+](=O)[O-]	2	-1	0	0
CN(C(=O)c1coc(=O)c2ccccc12)c1ccc(Br)cc1	-1	40*	1	4
Cc1cccc(Nc2nc(-c3ccccc3)c(C(=O)Nc3cccnc3)s2)c1	8	12	0	1
Oc1ccccc1Nc1nc(NCC2CCCO2)c2ccccc2n1 (stereo not drawn)	1	-1	0	3
CCOc1cc2c(cc1OCC)C(C(=O)O)C(c1cc(OC)c(OC)c(OC)c1)N(C)C2=O (stereo not drawn)	3	3	0	1
